Data taken from ChEMBL document CHEMBL4043082, “Clerodane Diterpenoid Glucosides from the Stems of Tinospora sinensis” (J Nat Prod, 2017).

How the values were obtained:
HeLa = experiment: Cytotoxicity against human HeLa cells assessed as reduction in cell viability incubated for 48 hrs by MTT assay; type: functional, cell-based
Summary of the method: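 HeLa cells seeded at 8 × 10^3 per well, exposed in triplicate to 2.5, 5, 10, 20 and 50 μM of each compound at 37 °C for 48 h; doxorubicin as positive control. MTT (5 mg/mL) added for 4 h, formazan dissolved in DMSO, absorbance at 570 nm; IC50 by Logit method.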

N9 = experiment: Inhibition of LPS-induced nitric oxide production in mouse N9 cells by Griess reaction based assay; type: functional, cell-based
Summary of the method: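 N9 microglial cells activated with LPS; nitrite accumulation in culture supernatants measured by Griess reaction; microglial cell viability checked in parallel by MTT assay.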

| SMILES | IC50 (HeLa) | IC50 (N9) |
| --- | --- | --- |
| CC(=O)O[C@@H]1[C@@H]2[C@H](CC[C@@]3(O)C(=O)O[C@H](c4ccoc4)C[C@@]23C)[C@H](O[C@@H]2O[C@H](CO)[C@@H](O)[C@H](O)[C@H]2O)C[C@@H]1O | ≥ 10 µM | ≥ 100 µM |
| COc1cc(/C=C\C(=O)O[C@@H]2C[C@H](OC(C)=O)[C@H](O)[C@@H]3[C@@H]2CC[C@@]2(O)C(=O)O[C@H](c4ccoc4)C[C@@]32C)ccc1O[C@@H]1O[C@H](CO)[C@@H](O)[C@H](O)[C@H]1O | ≥ 10 µM | ≥ 100 µM |
| C[C@@]12C[C@@H](c3ccoc3)OC(=O)[C@]1(O)CC[C@]1(C)[C@H]2[C@H]2C=C[C@]1(O[C@@H]1O[C@H](CO)[C@@H](O)[C@H](O)[C@H]1O)C(=O)O2 | ≥ 10 µM | ≥ 100 µM |
| CC(=O)O[C@@H]1[C@@H]2[C@H](CC[C@@]3(O)C(=O)O[C@H](c4ccoc4)C[C@@]23C)[C@H](O[C@@H]2O[C@H](CO)[C@@H](O)[C@H](O)[C@H]2O)C[C@@H]1OC(C)=O | ≥ 10 µM | ≥ 100 µM |
| COc1cc(/C=C/C(=O)O[C@H]2C[C@H](O)[C@H](O)[C@@H]3[C@@H]2CC[C@@]2(O)C(=O)O[C@H](c4ccoc4)C[C@@]32C)ccc1O[C@@H]1O[C@H](CO)[C@@H](O)[C@H](O)[C@H]1O | ≥ 10 µM | ≥ 100 µM |
| C[C@@]12CC[C@@]3(O)C(=O)O[C@H](c4ccoc4)C[C@@]3(C)[C@@H]1[C@@H](O[C@@H]1O[C@H](CO)[C@@H](O)[C@H](O)[C@H]1O)C=CC2=O | ≥ 10 µM | ≥ 100 µM |
| COc1cc(/C=C/C(=O)O[C@@H]2C[C@H](OC(C)=O)[C@H](O)[C@@H]3[C@@H]2CC[C@@]2(O)C(=O)O[C@H](c4ccoc4)C[C@@]32C)ccc1O[C@@H]1O[C@H](CO)[C@@H](O)[C@H](O)[C@H]1O | ≥ 10 µM | ≥ 100 µM |
| COc1cc(/C=C/C(=O)O[C@H]2C[C@H](OC(C)=O)[C@H](O)[C@@H]3[C@@H]2CC[C@@]2(O)C(=O)O[C@H](c4ccoc4)C[C@@]32C)ccc1O[C@@H]1O[C@H](CO)[C@@H](O)[C@H](O)[C@H]1O | ≥ 10 µM | ≥ 100 µM |
| COc1cc(/C=C/C(=O)O[C@@H]2C[C@H](O)[C@H](O)[C@@H]3[C@@H]2CC[C@@]2(O)C(=O)O[C@H](c4ccoc4)C[C@@]32C)ccc1O[C@@H]1O[C@H](CO)[C@@H](O)[C@H](O)[C@H]1O | ≥ 10 µM | ≥ 100 µM |
| COc1cc(/C=C/C(=O)O[C@@H]2CC[C@H](O)[C@@H]3[C@@H]2CC[C@@]2(O)C(=O)O[C@H](c4ccoc4)C[C@@]32C)ccc1O[C@@H]1O[C@H](CO)[C@@H](O)[C@H](O)[C@H]1O | ≥ 10 µM | ≥ 100 µM |
| COc1cc(/C=C/C(=O)O[C@@H]2C[C@H](O)[C@H](OC(C)=O)[C@@H]3[C@@H]2CC[C@@]2(O)C(=O)O[C@H](c4ccoc4)C[C@@]32C)ccc1O[C@@H]1O[C@H](CO)[C@@H](O)[C@H](O)[C@H]1O | ≥ 10 µM | ≥ 100 µM |
| C[C@@]12C[C@@H](c3ccoc3)OC(=O)[C@]1(O)CC[C@H]1[C@H]2[C@@H](O)[C@@H](O)C[C@H]1O[C@@H]1O[C@H](CO)[C@@H](O)[C@H](O)[C@H]1O | 8.35 µM | ≥ 100 µM |
| CC(=O)O[C@H]1C[C@@H](O[C@@H]2O[C@H](CO)[C@@H](O)[C@H](O)[C@H]2O)[C@H]2CC[C@@]3(O)C(=O)O[C@H](c4ccoc4)C[C@@]3(C)[C@@H]2[C@H]1O | ≥ 10 µM | ≥ 100 µM |
| COc1cccc2c1C(=O)c1c(O)c3c(c(O)c1C2=O)C[C@@](O)(C(=O)CO)C[C@@H]3O[C@H]1C[C@H](N)[C@H](O)[C@H](C)O1 [DOXORUBICIN] | 0.32 µM | – |
